The source made the active and inactive calls. The rule behind the calls is not given here.

In test [1] the test system is HepG2. Kind of test: Inhibition of anti-Fas induced apoptosis in human HepG2 cells at 1 nM by LDH assay. It is filed as functional, cell-based. The essentials: (§1)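 HepG2 cells, 10^4/well in triplicate, in phenol-red-free DMEM with 4% FCS and 2 µg/ml cycloheximide. Apoptosis induced with anti-Fas (CH-11 at 50 ng/ml or DX2 at 1.5 µg/ml) with or without test agent, 18 h at 37 °C, 5% CO2. Supernatant LDH activity read at O.D. 490/650. Untreated cells and 1% Triton X-100 served as 0% and 100% cytotoxicity references for % protection. Means of three independent experiments.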

The species entered for test [2] is Homo sapiens. Kind of test: Protective effect on anti-Fas induced apoptosis in human Hep3b p53-/- cells 1 nM by LDH assay. It is filed as functional, cell-based.
The nature of test [3]: Production of nitric oxide by in vitro Griess assay. It counts as functional. The procedure, abridged:
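NO release estimated as nitrite by Griess reaction in vitro: chromophore formed for 10 min at 30 °C, absorbance at 540 nm, reported as ng/ml.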

Test [4] relates to Rattus norvegicus. Briefly: Inhibition of CCl4-induced liver damage in rat at 128 mg/kg, po. It is filed as functional, organism-based. More on the design: dose 128 mg/kg.
For test [5], the system named is HepG2. Kind of test: Inhibition of anti-Fas induced apoptosis in human HepG2 cells at 0.1 nM by LDH assay. It counts as functional, cell-based. The procedure, abridged: as §1
For test [6], the species on record is Homo sapiens. Kind of test: Protective effect on anti-Fas induced apoptosis in human Hep3b p53-/- cells 0.1 nM by LDH assay. It is filed as functional, cell-based.
In test [7] the test system is Rattus norvegicus. Kind of test: Inhibition of CCl4-induced hepatic fibrosis in rat at 128 mg/kg, po. It is filed as functional, organism-based. More on the design: dose 128 mg/kg.
For test [8], the species on record is Homo sapiens. Briefly: Protective effect on anti-Fas induced apoptosis in human Hep3b p53-/- cells 0.1 uM by LDH assay. It is filed as functional, cell-based.
Test [9] has as its system HepG2. Kind of test: Protective effect on anti-Fas induced apoptosis in human HepG2 cells by LDH assay. It is filed as functional. The essentials: as §1
Test [10] relates to HepG2. Kind of test: Inhibition of anti-Fas induced apoptosis in human HepG2 cells at 0.1 uM by LDH assay. It is filed as functional, cell-based. The procedure, abridged: as §1
Test [11] relates to HepG2. Briefly: Inhibition of anti-Fas induced apoptosis in human HepG2 cells at 10 nM by LDH assay. It is filed as functional, cell-based. The procedure, abridged: as §1
For test [12], the species on record is Homo sapiens. Kind of test: Protective effect on anti-Fas induced apoptosis in human Hep3b p53-/- cells 10 nM by LDH assay. It counts as functional, cell-based.

As for `COc1cc(/C=C/C(=O)OCCCCO[N+](=O)[O-])ccc1OC(=O)[C@]12CCC(C)(C)C[C@H]1C1=CC[C@@H]3[C@@]4(C)CC[C@H](OC(=O)C(F)(F)F)C(C)(C)[C@@H]4CC[C@@]3(C)[C@]1(C)CC2`, the result with HepG2 [1] and in the test filed under Homo sapiens [2] was Active. In [3], this compound came in with an Activity of 12 ng/mL.

For the compound `COc1cc(/C=C/C(=O)OCCCO[N+](=O)[O-])ccc1OC(=O)[C@]12CCC(C)(C)C[C@H]1C1=CC[C@@H]3[C@@]4(C)CC[C@H](OC(=O)C(F)(F)F)C(C)(C)[C@@H]4CC[C@@]3(C)[C@]1(C)CC2`, the result with Rattus norvegicus [4], in the test on HepG2 [5], in the test listed under Homo sapiens [6] and in the test on Rattus norvegicus [7] was Active. Further, the Activity in [3] turned out to be 12 ng/mL.

On to `CC1(C)CC[C@]2(C(=O)Oc3ccc(/C=C/C(=O)OCCCCO[N+](=O)[O-])cc3)CC[C@]3(C)C(=CC[C@@H]4[C@@]5(C)CC[C@H](OC(=O)C(F)(F)F)C(C)(C)[C@@H]5CC[C@]43C)[C@@H]2C1`, for which the outcome in the test filed under Homo sapiens [8] was Active. Besides, in test [3], the Activity stood at 20 ng/mL.

In turn, `COc1cc(/C=C/C(=O)OCCCCO[N+](=O)[O-])ccc1OC(=O)CC[C@@H](C)[C@H]1CC[C@H]2[C@H]3C(CC[C@]12C)[C@@]1(C)CC[C@@H](O)C[C@H]1C[C@@H]3O` (stereo partly drawn) displayed an Activity in the test on HepG2 [9] of 33.4%.

In the case of `COc1cc(C(=O)OCCCCO[N+](=O)[O-])ccc1OC(=O)[C@]12CCC(C)(C)C[C@H]1C1=CC[C@@H]3[C@@]4(C)CC[C@H](OC(=O)C(F)(F)F)C(C)(C)[C@@H]4CC[C@@]3(C)[C@]1(C)CC2`, the Activity in [3] is 28 ng/mL.

In the case of `COc1cc(/C=C/C(=O)OCCCCCCO[N+](=O)[O-])ccc1OC(=O)[C@]12CCC(C)(C)C[C@H]1C1=CC[C@@H]3[C@@]4(C)CC[C@H](OC(=O)C(F)(F)F)C(C)(C)[C@@H]4CC[C@@]3(C)[C@]1(C)CC2`, the result in the test with HepG2 [10] and in the test listed under Homo sapiens [8] was Active. In addition, the Activity in test [3] turned out to be 21 ng/mL.

As for `CC1(C)CC[C@]2(C(=O)Oc3ccc(/C=C/C(=O)OCCCO[N+](=O)[O-])cc3)CC[C@]3(C)C(=CC[C@@H]4[C@@]5(C)CC[C@H](OC(=O)C(F)(F)F)C(C)(C)[C@@H]5CC[C@]43C)[C@@H]2C1`, the outcome with HepG2 [11] and in the test listed under Homo sapiens [12] was Active. The Activity in test [3] was 18 ng/mL.

Source of the values: ChEMBL document CHEMBL1144656, “Synthesis and biological evaluation of nitric oxide-releasing derivatives of oleanolic acid as inhibitors of HepG2 cell apoptosis” (2007).
